Source: ChEMBL document CHEMBL3525963, “Tissue distribution and elimination of [14C]apixaban in rats” (Drug Metab Dispos, 2011)

Assays:
Design in all cases: dose 5 mg/kg, dosed compound name [14C]-apixaban, route oral
Settings in all cases: in vivo
Blood = assay: Biodistribution in male Sprague-Dawley rat blood at 5 mg/kg, po administered as single dose measured after 1 hr; assay type: ADME, organism-based
Summary of the method: (§1)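 [¹⁴C]Apixaban given by oral gavage at 5 mg/kg (100 μCi/kg) in 0.5% Tween 80 in Labrafil (1.0 mg/mL dosing solution) to rats fasted overnight through 4 h post-dose. One rat per time point; carcass frozen in hexane/dry ice. Quantitative whole-body autoradiography used 40 µm sagittal sections and a phosphor imaging plate calibrated with [¹⁴C]glucose standards (0.001–6.5 μCi/g). Read-out in µg eq apixaban/g; LLOQ 0.037 μg eq/g.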

Pancreas [1] = assay: Biodistribution in male Sprague-Dawley rat pancreas at 5 mg/kg, po administered as single dose measured after 1 hr; assay type: ADME, organism-based
Summary of the method: (§2)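 [14C]apixaban (1.0 mg/mL, 20 μCi/mL) in 0.5% Tween 80 in Labrafil, given by oral gavage at 100 μCi/kg to male rats (225-252 g) fasted overnight through 4 h post-dose. One rat per time point. Carcasses frozen in hexane/dry ice and cut into 40 µm sagittal sections. QWBA read on phosphor plates against [14C]glucose standards, reported as µg eq/g. LLOQ 0.037 µg eq/g.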

Rattus norvegicus [2] = assay: Biodistribution in female Sprague-Dawley rat brown fat at 5 mg/kg, po administered as single dose measured after 4 hrs; assay type: ADME, organism-based, Brown adipose tissue
Summary of the method: (§3)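 [14C]apixaban (20 μCi/mL in dosing solution) in 0.5% Tween 80 in Labrafil given by oral gavage to fasted female rats, 206-213 g, at 100 μCi/kg. One rat per time point was euthanized and snap-frozen. Sagittal 40 µm whole-body sections were read by QWBA phosphor imaging against [14C]glucose standards. Results are in µg eq apixaban/g, with LLOQ 0.037 μg eq/g.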

Adrenal gland = assay: Biodistribution in female Sprague-Dawley rat adrenal gland at 5 mg/kg, po administered as single dose measured after 72 hrs; assay type: ADME, organism-based
Summary of the method: (§4)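 Quantitative whole-body autoradiography was run after a single 5 mg/kg (100 μCi/kg) oral gavage to fasted female or pregnant SD rats, one rat per time point. Carcasses were frozen in hexane/dry ice, and 40 µm sagittal sections were dried at −20°C for at least 48 h. Sections were exposed to a phosphor plate alongside [14C]glucose standards (0.001–6.5 µCi/g). Results are µg eq/g, with LLOQ 0.037 µg eq/g.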

Rattus norvegicus [3] = assay: Biodistribution in female Sprague-Dawley rat salivary gland at 5 mg/kg, po administered as single dose measured after 1 hr; assay type: ADME, organism-based; summary of the method: as §3
Muscle tissue [4] = assay: Biodistribution in male Sprague-Dawley rat muscle at 5 mg/kg, po administered as single dose measured after 72 hrs; assay type: ADME, organism-based
Summary of the method: (§5)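 Fasted male SD rats (225-252 g) each received one oral gavage dose of [14C]apixaban, 5 mg/kg (100 μCi/kg), in 0.5% Tween 80/Labrafil vehicle. One rat was killed per time point, from 0.5 to 168 h. Frozen carcasses were cut into 40 µm sagittal whole-body sections and read by QWBA phosphor imaging against [14C]glucose calibrants. Results are in µg apixaban eq/g; BLQ <0.037 µg eq/g.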

Lung [5] = assay: Biodistribution in male Sprague-Dawley rat lung at 5 mg/kg, po administered as single dose measured after 4 hrs; assay type: ADME, organism-based; summary of the method: as §2
Thymus [6] = assay: Biodistribution in female Sprague-Dawley rat thymus at 5 mg/kg, po administered as single dose measured after 0.5 hrs; assay type: ADME, organism-based; summary of the method: as §1
Heart [7] = assay: Biodistribution in male Sprague-Dawley rat heart at 5 mg/kg, po administered as single dose measured after 4 hrs; assay type: ADME, organism-based; summary of the method: as §2
Rattus norvegicus [8] = assay: Biodistribution in female Sprague-Dawley rat pituitary gland at 5 mg/kg, po administered as single dose measured after 1 hr; assay type: ADME, organism-based; summary of the method: as §3
Rattus norvegicus [9] = assay: Biodistribution in pregnant Sprague-Dawley rat placenta at 5 mg/kg, po administered as single dose measured after 8 hrs; assay type: ADME, organism-based
Lung [10] = assay: Biodistribution in male Sprague-Dawley rat lung at 5 mg/kg, po administered as single dose measured after 24 hrs; assay type: ADME, organism-based; summary of the method: as §2
Muscle tissue [11] = assay: Biodistribution in female Sprague-Dawley rat muscle at 5 mg/kg, po administered as single dose measured after 72 hrs; assay type: ADME, organism-based; summary of the method: as §4
Muscle tissue [12] = assay: Biodistribution in pregnant Sprague-Dawley rat muscle at 5 mg/kg, po administered as single dose measured after 1 hr; assay type: ADME, organism-based
Pancreas [13] = assay: Biodistribution in male Sprague-Dawley rat pancreas at 5 mg/kg, po administered as single dose measured after 72 hrs; assay type: ADME, organism-based; summary of the method: as §5
Rattus norvegicus [14] = assay: Biodistribution in male Sprague-Dawley rat kidney cortex at 5 mg/kg, po administered as single dose measured after 24 hrs; assay type: ADME, organism-based
Thymus [15] = assay: Biodistribution in pregnant Sprague-Dawley rat thymus at 5 mg/kg, po administered as single dose measured after 1 hr; assay type: ADME, organism-based
Rattus norvegicus [16] = assay: Biodistribution in pregnant Sprague-Dawley rat kidney cortex at 5 mg/kg, po administered as single dose measured after 4 hrs; assay type: ADME, organism-based
Plasma = assay: AUC (0 to t) in lactating Sprague-Dawley rat plasma at 5 mg/kg, po administered as single dose; assay type: ADME, organism-based
Summary of the method: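 Fasted lactating SD rats received 5 mg/kg [14C]apixaban orally (formulation 5.0 mg/mL, 20 μCi/mL). Oxytocin was injected subcutaneously 15 min before collection, and 1 mL milk was taken under anesthesia by milking machine. Sampling was predose and at 0.5–24 h, 3 rats per time point. Plasma was obtained at 1300g for 10 min. Duplicate 50–100 µL aliquots were counted by LSC for 10 min. AUC was calculated in WinNonlin.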

Liver [17] = assay: Biodistribution in pregnant Sprague-Dawley rat liver at 5 mg/kg, po administered as single dose measured after 24 hrs; assay type: ADME, organism-based
Harderian gland = assay: Biodistribution in female Sprague-Dawley rat harderian gland at 5 mg/kg, po administered as single dose measured after 4 hrs; assay type: ADME, organism-based; summary of the method: as §1
Rattus norvegicus [18] = assay: Biodistribution in female Sprague-Dawley rat brown fat at 5 mg/kg, po administered as single dose measured after 72 hrs; assay type: ADME, organism-based, Brown adipose tissue; summary of the method: as §4
Heart [19] = assay: Biodistribution in pregnant Sprague-Dawley rat heart at 5 mg/kg, po administered as single dose measured after 0.5 hrs; assay type: ADME, organism-based
Rattus norvegicus [20] = assay: Biodistribution in female Sprague-Dawley rat kidney cortex at 5 mg/kg, po administered as single dose measured after 8 hrs; assay type: ADME, organism-based; summary of the method: as §3
[21] = Drug level in lactating Sprague-Dawley rat milk at 5 mg/kg, po administered as single dose after 1 hr; assay type: ADME, organism-based
Liver [22] = assay: Biodistribution in pregnant Sprague-Dawley rat liver at 5 mg/kg, po administered as single dose measured after 0.5 hrs; assay type: ADME, organism-based
Summary of the method: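 Fasted pregnant SD rats (n=6, 270-319 g) each received one oral gavage dose of [14C]apixaban, 5 mg/kg (100 μCi/kg), in 0.5% Tween 80/Labrafil. One rat was killed at each of 0.5, 1, 4, 8, 24 and 48 h. Carcasses were frozen in hexane/dry ice, cut into 40 µm sagittal sections, exposed to phosphor plates and quantified against [14C]glucose standards as µg eq/g. LLOQ was 0.037 µg eq/g.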

Thymus [23] = assay: Biodistribution in male Sprague-Dawley rat thymus at 5 mg/kg, po administered as single dose measured after 8 hrs; assay type: ADME, organism-based
Rattus norvegicus [24] = assay: Biodistribution in male Sprague-Dawley rat salivary gland at 5 mg/kg, po administered as single dose measured after 0.5 hrs; assay type: ADME, organism-based
Lung [25] = assay: Biodistribution in pregnant Sprague-Dawley rat lung at 5 mg/kg, po administered as single dose measured after 24 hrs; assay type: ADME, organism-based

COc1ccc(-n2nc(C(N)=O)c3c2C(=O)N(c2ccc(N4CCCC[14C]4=O)cc2)CC3)cc1
Radiolabel recovery (Blood): 1.18 ugequiv/g
Radiolabel recovery (Pancreas [1]): 0.62 ugequiv/g
Radiolabel recovery (Rattus norvegicus [2]): 0.61 ugequiv/g
Radiolabel recovery (Adrenal gland): Not detected assumed BLQ
Radiolabel recovery (Rattus norvegicus [3]): 0.55 ugequiv/g
Radiolabel recovery (Muscle tissue [4]): Not detected assumed BLQ
Radiolabel recovery (Lung [5]): 0.64 ugequiv/g
Radiolabel recovery (Thymus [6]): 0.2 ugequiv/g
Radiolabel recovery (Heart [7]): 0.45 ugequiv/g
Radiolabel recovery (Rattus norvegicus [8]): 0.42 ugequiv/g
Radiolabel recovery (Rattus norvegicus [9]): 0.1 ugequiv/g
Radiolabel recovery (Lung [10]): < 0.037 ugequiv/g
Radiolabel recovery (Muscle tissue [11]): Not detected assumed BLQ
Radiolabel recovery (Muscle tissue [12]): 0.46 ugequiv/g
Radiolabel recovery (Pancreas [13]): Not detected assumed BLQ
Radiolabel recovery (Rattus norvegicus [14]): < 0.037 ugequiv/g
Radiolabel recovery (Thymus [15]): 0.58 ugequiv/g
Radiolabel recovery (Rattus norvegicus [16]): 1.93 ugequiv/g
AUCt (Plasma): 3420 ngequiv.hr/g
Radiolabel recovery (Liver [17]): 0.12 ugequiv/g
Radiolabel recovery (Harderian gland): 1.12 ugequiv/g
Radiolabel recovery (Rattus norvegicus [18]): Not detected assumed BLQ
Radiolabel recovery (Heart [19]): 0.68 ugequiv/g
Radiolabel recovery (Rattus norvegicus [20]): 0.42 ugequiv/g
Radiolabel recovery [21]: 4.56 µg/mL
Radiolabel recovery (Liver [22]): 6.77 ugequiv/g
Radiolabel recovery (Thymus [23]): 0.06 ugequiv/g
Radiolabel recovery (Rattus norvegicus [24]): 0.3 ugequiv/g
Radiolabel recovery (Lung [25]): < 0.037 ugequiv/g
